# Source: ChEMBL document CHEMBL4196017, “Design, synthesis and identification of silicon-containing HCV NS5A inhibitors with pan-genotype activity” (Eur J Med Chem, 2018)
# Legend:
# [1] = molecular target: T1, Nonstructural protein 5A (Hepatitis C virus) (UniProt Q5L478); assay: Potency index, ratio of ombitasvir IC50 to compound IC50 for inhibition of NS5A in HCV genotype 6a infected in human HuH7 replicon cells expressing HCV genotype 1b chimeric replicon; type: cell-based; details: Hepatitis C virus subtype 6a
# T1 sequence (whole entry): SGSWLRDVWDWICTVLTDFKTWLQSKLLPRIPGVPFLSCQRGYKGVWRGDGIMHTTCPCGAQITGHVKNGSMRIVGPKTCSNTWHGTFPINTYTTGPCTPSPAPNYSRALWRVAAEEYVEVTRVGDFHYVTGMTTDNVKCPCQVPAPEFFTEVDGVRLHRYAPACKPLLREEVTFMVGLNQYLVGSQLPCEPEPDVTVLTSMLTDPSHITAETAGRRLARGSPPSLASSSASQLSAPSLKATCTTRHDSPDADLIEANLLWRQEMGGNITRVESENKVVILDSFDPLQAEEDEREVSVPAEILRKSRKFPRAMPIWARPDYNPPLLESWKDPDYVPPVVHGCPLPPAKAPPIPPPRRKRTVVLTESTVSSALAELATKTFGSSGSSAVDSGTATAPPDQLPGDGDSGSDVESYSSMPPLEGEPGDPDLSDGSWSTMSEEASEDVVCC
# [2] = molecular target: T1, Nonstructural protein 5A (Hepatitis C virus); assay: Potency index, ratio of ombitasvir IC50 to compound IC50 for inhibition of NS5A in HCV genotype 3a infected in human HuH7 replicon cells expressing HCV genotype 1b chimeric replicon; type: cell-based; details: Hepatitis C virus subtype 3a
# [3] = Half life in mouse at 10 mg/kg, ig administered as single dose by UPLC-MS/MS analysis; type: ADME, organism-based; details: in vivo, po
# Summary of the method: (§1)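 Adult male mice (12 h light-dark, 22 °C, 55% humidity) fasted 12 h with free water, then given a single 10 mg/kg intragastric dose; plasma concentrations by UPLC-MS/MS; PK parameters calculated by software.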
# [4] = Metabolic stability in mouse liver microsomes assessed as parent compound remaining at 0.2 uM preincubated for 5 mins followed by NADPH addition measured up to 60 mins by UPLC-MS/MS analysis; type: ADME, microsome; details: read-out: Stability
# Summary of the method: (§2)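 Pooled mouse, rat or human liver microsomes 0.2 mg/mL with 1 mM NADPH, 5 mM MgCl2, 100 mM potassium phosphate pH 7.4 and 0.2 µM compound; 5-min preincubation at 37 °C, NADPH start, sampled at 5, 15, 30, 60 min; ice-cold acetonitrile stop; UPLC-MS/MS; percent parent remaining at 60 min.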
# [5] = Metabolic stability in human liver microsomes assessed as parent compound remaining at 0.2 uM preincubated for 5 mins followed by NADPH addition measured up to 60 mins by UPLC-MS/MS analysis; type: ADME, microsome; details: read-out: Stability; summary of the method: as §2
# [6] = Cmax in mouse at 10 mg/kg, ig administered as single dose by UPLC-MS/MS analysis; type: ADME, organism-based; parameters: dose 10 mg/kg, route intragastric; details: in vivo, po; summary of the method: as §1
# [7] = Tmax in mouse at 10 mg/kg, ig administered as single dose by UPLC-MS/MS analysis; type: ADME, organism-based; details: in vivo, po; summary of the method: as §1
# [8] = AUC (0 to t) in mouse at 10 mg/kg, ig administered as single dose by UPLC-MS/MS analysis; type: ADME, organism-based; details: in vivo, po; summary of the method: as §1
# [9] = Metabolic stability in rat liver microsomes assessed as parent compound remaining at 0.2 uM preincubated for 5 mins followed by NADPH addition measured up to 60 mins by UPLC-MS/MS analysis; type: ADME, microsome; details: read-out: Stability; summary of the method: as §2
Structure (SMILES),Ratio IC50 [1],Ratio IC50 [2],half-life [3] [h],"remaining at 1 h, 0.2 µM [4] [%]","remaining at 1 h, 0.2 µM [5] [%]",Cmax [6] [ng/mL],Tmax [7] [h],AUC(0-t) [8] [ng·h/mL],"remaining at 1 h, 0.2 µM [9] [%]"
COC(=O)N[C@H](C(=O)N1CCC[C@H]1C(=O)Nc1ccc([C@@H]2CC[C@@H](c3ccc(NC(=O)[C@@H]4CCCN4C(=O)[C@@H](NC(=O)OC)C(C)C)cc3)N2c2ccc([Si](C)(C)C(C)(C)C)cc2)cc1)C(C)C,3.7,7.2,34.7,92.1,84.3,211,3,3520,87
COC(=O)N[C@H](C(=O)N1CCC[C@H]1C(=O)Nc1ccc([C@@H]2CC[C@@H](c3ccc(NC(=O)[C@@H]4CCCN4C(=O)[C@@H](NC(=O)OC)C(C)C)cc3)N2c2ccc([Si](C)(C)C)cc2)cc1)C(C)C,2.4,2.3,8.8,93.3,99.2,262,3,2910,101
